Screening data as filed in PubChem.
The sample as a whole holds a higher share of hits than the screen did.
Mac1 fbg enh – CD11b/CD18-fibrinogen binding enhancement | K562 CD11b/CD18 adhesion to fibrinogen, ATPlite luminescence | activation, % at 10 µM | 0.07% of 93,000 active;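 active means 10 µM primary screen giving 50% or more activity, confirmed by 40% or more on retest at that dose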
Target sequence (P05107 whole entry, looked up, other chains not shown): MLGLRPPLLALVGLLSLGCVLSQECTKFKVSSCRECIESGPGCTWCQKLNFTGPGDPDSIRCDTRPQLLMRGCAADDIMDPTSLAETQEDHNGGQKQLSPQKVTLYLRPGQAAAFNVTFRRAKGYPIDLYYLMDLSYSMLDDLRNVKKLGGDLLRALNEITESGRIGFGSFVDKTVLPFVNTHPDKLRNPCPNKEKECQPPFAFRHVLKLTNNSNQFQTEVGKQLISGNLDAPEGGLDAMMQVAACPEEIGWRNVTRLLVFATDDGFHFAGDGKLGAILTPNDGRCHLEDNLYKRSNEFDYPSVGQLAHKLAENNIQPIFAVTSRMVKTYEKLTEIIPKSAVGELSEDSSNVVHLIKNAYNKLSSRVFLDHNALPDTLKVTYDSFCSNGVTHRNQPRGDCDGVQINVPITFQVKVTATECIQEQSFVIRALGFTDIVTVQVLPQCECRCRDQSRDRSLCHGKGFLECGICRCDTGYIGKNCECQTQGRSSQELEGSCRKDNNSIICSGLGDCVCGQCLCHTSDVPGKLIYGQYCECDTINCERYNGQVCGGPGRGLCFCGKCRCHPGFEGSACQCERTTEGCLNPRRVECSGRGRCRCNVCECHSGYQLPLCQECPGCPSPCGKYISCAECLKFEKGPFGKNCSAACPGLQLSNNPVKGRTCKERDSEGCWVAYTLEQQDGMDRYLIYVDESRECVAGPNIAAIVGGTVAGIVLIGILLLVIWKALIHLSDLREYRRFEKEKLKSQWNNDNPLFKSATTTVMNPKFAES
E coli WT exp – growth inhibitors of E. coli BW25113 wild type | OD600 absorbance | growth inhibition, % at 100 µM | 0.15% of 98,000 active | AID 710;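 active means growth inhibition above about 50% at one test dose, limit read from the data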;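 further: growth measured after 20 h incubation at 37 °C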
Mac1 fbg inh – inhibitors of human CD11b/CD18 binding to fibrinogen | K562 CD11b/CD18 adhesion to fibrinogen, ATPlite luminescence; Mn2+ added to activate the integrin | inhibition, % at 10 µM | 0.54% of 93,000 active | AID 1497;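 active means primary inhibition of 50% or more at 10 µM, then 40% or more on retest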
tolC growth inh – growth inhibitors of E. coli BW25113 tolC mutant. OD615. growth inhibition, % at 10 µM (by protocol). 2.2% of 65,000 active. AID 573;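 active means growth inhibition at or above a cutoff equal to the mean over every tested compound plus 3 SD, cut at about 60% in these data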;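 further: growth measured after 20 h incubation at 37 °C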
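Test system – E. coli BW25113 ΔtolC::kan, tolC deletion mutant strain · Detection – OD at 615 nm · Buffer or medium – LB with kanamycin 50 µg/mL · Times – 20 h compound exposure of bacteria at 37 °C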
Of the large screens only hits and unclear results are named; the others gave an inactive call.

O=C(Cc1ccccc1)Nc1ccccc1N1CCN(c2ccccc2)CC1	tolC growth inh 63
O=C1COc2ccc(-c3csc(=Nc4ccc(OC(F)F)cc4)n3CC3CCCO3)cc2N1 (stereo unspecified)	none (no result: Mac1 fbg enh, Mac1 fbg inh, tolC growth inh)
CC(C)n1c(-c2ccc(N(C)C)cc2)nc2ccccc21	none
COc1ccc(C2c3sc(=O)[nH]c3SC3C4CCC(C4)C23)cc1 (stereo unspecified)	tolC growth inh 100
N/C(=N/O)c1nc(N2CCCC2)nc(N(c2ccccc2)c2ccccc2)n1	tolC growth inh 72
CCOC(=O)c1nnn(-c2nc(OC)nc(N3CCCCC3)n2)c1-c1ccccc1	none (no result: Mac1 fbg enh, Mac1 fbg inh, tolC growth inh)
COc1cccc(C(=O)/C=C/Nc2cccc(O)c2)c1	Mac1 fbg inh 91 (no result: tolC growth inh)
CC(C)(C)n1nnnc1C(c1cccs1)N1CCCc2ccccc21 (stereo unspecified)	tolC growth inh 82
CCOc1ccc(NC(=O)CCn2c(=O)[nH]c3ccsc3c2=O)cc1	none (no result: tolC growth inh)
O=C(Nc1nnc(-c2ccc3c(c2)CCCC3)o1)C1COc2ccccc2O1 (stereo unspecified)	tolC growth inh 100
COc1ccc(Nc2nc(N3CCCC3)c3ccccc3n2)cc1	tolC growth inh 76
CCCCn1c(SCC(=O)Nc2cc(C(F)(F)F)cc(C(F)(F)F)c2)nnc1C(CC)N(C)C (stereo unspecified)	none (no result: E coli WT exp, tolC growth inh)
CCOc1ccc(Nc2cc(C)nc(-n3nc(C)cc3C)n2)cc1	tolC growth inh 72
COc1ccc(Cc2nc(C(=O)Nc3ccc(Cl)cc3)cs2)cc1	none (no result: tolC growth inh)
COc1cc(O)oc1C=Nc1ccc(C(F)(F)F)cc1	none (no result: Mac1 fbg enh, Mac1 fbg inh, tolC growth inh)
FC(F)(F)c1cc(-c2ccccc2)nc(NCC2CCCO2)n1 (stereo unspecified)	none
CCCn1c(C)nc2c(c1=O)c1nc3ccccc3nc1n2CCC1=CCCCC1	Mac1 fbg enh 62
COc1ccc(-c2[nH]ncc2-c2cnn(-c3ccccc3)c2)c(O)c1	tolC growth inh 93
COc1ccc2cc(C(c3nnnn3C(C)(C)C)N3CCc4ccccc4C3)c(=O)[nH]c2c1 (stereo unspecified)	none
CCN(CC(=O)Nc1ccc([N+](=O)[O-])cc1OC)c1ccccc1	none (no result: tolC growth inh)
Cc1ccc(C)c2[nH]c(=O)c(CN(CC3CCCO3)S(=O)(=O)c3ccc4c(c3)OCCO4)cc12 (stereo unspecified)	tolC growth inh 60
CC(C)Cn1c(=O)c(C(=O)Nc2ccncc2)c(O)c2ccccc21	tolC growth inh 96 (no result: Mac1 fbg enh, E coli WT exp, Mac1 fbg inh)
N/C(=N/O)c1nc(N2CCCCC2)nc(N2CCCCC2)n1	none (no result: Mac1 fbg enh, Mac1 fbg inh)
CC(C)C(c1nnnn1C1CCCC1)N1CCc2ccccc21 (stereo unspecified)	none
CCN(CC)c1ccc(Nc2nc(N3CCOCC3)c3ccccc3n2)cc1	Mac1 fbg inh 65 (no result: tolC growth inh)
CCOC(=O)c1nn(-c2ccc(Br)cc2)cc1C(=O)c1cccc2ccccc12	none (no result: tolC growth inh)
CN(C)c1ccc(-c2nc3ccccc3n2C)cc1	Mac1 fbg inh 78
Cc1oc2c(CN3CCCC3)c(O)ccc2c(=O)c1-c1ccc(Cl)cc1	none
COc1ccccc1-c1nnc(NC(=O)c2ccc(S(=O)(=O)N(C)Cc3ccccc3)cc2)o1	tolC growth inh 95 (no result: Mac1 fbg enh, Mac1 fbg inh)
CCOC(=O)c1c(C)[nH]c(C)c1C(=O)COC(=O)c1cc2ccccc2cc1O	Mac1 fbg inh 62 (no result: E coli WT exp, tolC growth inh)
CNc1cc(C)nc(-n2nc(C)cc2C)n1	none
O=C(Cc1ccc(Cl)cc1)Nc1ccc(N2CCN(C(=O)c3ccco3)CC2)c(Cl)c1	none
CCOC(=O)c1cccc2c1-c1ccccc1/C2=N/O	tolC growth inh 100
CC1COC(c2cccn2Cc2ccccc2Cl)=N1 (stereo unspecified)	none (no result: Mac1 fbg enh, Mac1 fbg inh)
CC(C)Cc1nc2sc3c(=O)n(N)cnc3c2c2c1COC(C)(C)C2	none (no result: E coli WT exp, tolC growth inh)
C=CC(=O)NCCCc1cc(C(C)(C)C)c(O)c(C(C)(C)C)c1	none (no result: E coli WT exp, tolC growth inh)
COc1ccc(Cc2nc(C(=O)Nc3ccc(F)cc3)cs2)cc1	Mac1 fbg inh 82 (no result: tolC growth inh)
O=C(NN1C(=O)C2C(c3ccccc3)C=CC(c3ccccc3)C2C1=O)c1cccc(Br)c1 (stereo unspecified)	none (no result: E coli WT exp, tolC growth inh)
COc1ccccc1C(=O)Nc1nnc(-c2ccc3c(c2)CCCC3)o1	tolC growth inh 98
COC(=O)c1cccc(-n2nnnc2SCC(=O)Nc2nc3c(s2)CCCC3)c1	tolC growth inh 84
N=c1cc(C2(O)CCCCC2)n2c(nc3ccccc32)s1	Mac1 fbg inh 59
O=C(CSCc1ccc(Cl)cc1)c1ccco1	none
N#CC(c1cccc(Cl)c1)c1ncc(C(F)(F)F)cc1Cl (stereo unspecified)	none (no result: Mac1 fbg enh, Mac1 fbg inh, tolC growth inh)
O=S(=O)(NCCSCc1ccc(Cl)cc1Cl)c1ccc2c(c1)OCCO2	none (no result: tolC growth inh)
C/C(=N\NC(=O)c1ccc(Br)cc1)C1C(=O)c2ccccc2C1=O	Mac1 fbg inh 97 (no result: tolC growth inh)
NNC(=O)c1cc2c(s1)CCCCCC2	none (no result: tolC growth inh)
CCOC(=O)c1c(NC(=O)Cn2nc(C(F)(F)F)cc2C)sc(C)c1C	none (no result: E coli WT exp, tolC growth inh)
CCCCN=c1scc(-c2ccc3c(c2)NC(=O)CO3)n1N=C1CCCC1	none (no result: tolC growth inh)
COc1ccc(F)cc1S(=O)(=O)N1CC(C)CC(C)C1 (stereo unspecified)	none (no result: tolC growth inh)
Cc1sc2ncnc(NCC3COc4ccccc4O3)c2c1C (stereo unspecified)	Mac1 fbg inh 100 (no result: E coli WT exp, tolC growth inh)
CCCOC(=O)c1ccc(-c2c(C)noc2-c2ccc(OC)cc2O)o1	tolC growth inh 99
O=C(O)c1nc(N2CCCC2)ncc1Cl	none (no result: tolC growth inh)
CC(C)CCOCC(=O)Nc1cccc(C(=O)O)c1	none
NC1=NC2(CCCCC2)N=C(Nc2ccc(Br)cc2)N1	none (no result: E coli WT exp, tolC growth inh)
CCn1c(-c2ccc(N(C)C)cc2)nc2ccccc21	Mac1 fbg inh 59
CCOC(=O)c1cnc(-n2nc(C)cc2C)nc1Nc1ccccc1OC	none (no result: tolC growth inh)
FC(F)(F)c1nc(N2CCCC2)ncc1-c1nnnn1-c1ccc(Cl)cc1	Mac1 fbg inh 55 (no result: tolC growth inh)
CCCn1c(=O)c(C(=O)Nc2nnc(C)s2)c(O)c2ccccc21	tolC growth inh 80 (no result: Mac1 fbg enh, E coli WT exp, Mac1 fbg inh)
O=C1CCC(=O)N1CCC(c1ccc(F)cc1)c1ccco1 (stereo unspecified)	none
COc1ccc(Cc2nc(C(=O)Nc3ccccc3)cs2)cc1	Mac1 fbg inh 88 (no result: tolC growth inh)
CC1CCC(C(C)C)C(OC(=O)Cn2c(-c3ccc(F)cc3)[n+](C)c3ccccc32)C1 (stereo unspecified)	Mac1 fbg inh 64 (no result: E coli WT exp, tolC growth inh)
COc1ccc2nc(NC(=O)CSc3nnnn3C3CCCCC3)sc2c1	tolC growth inh 69
O=C(c1ccc(F)cc1)N1CCN(c2cc(=O)[nH]nc2-c2ccccc2)CC1	none (no result: Mac1 fbg enh, Mac1 fbg inh, tolC growth inh)
CCOc1cc(CNCCO)cc(Br)c1OCc1ccc(Cl)cc1	E coli WT exp 78 (no result: Mac1 fbg enh, Mac1 fbg inh, tolC growth inh)
CCOC(=O)c1c(-c2ccccc2)nnn1-c1nc(OCC)nc(N2CCCCC2)n1	tolC growth inh 75
COc1cc(CNCc2ccncc2)cc(Br)c1OCc1ccccc1F	Mac1 fbg inh 62 (no result: tolC growth inh)
CCN(CC)c1ccc(-c2nn3c(-c4n[nH]c5c4CCC5)nnc3s2)cc1	tolC growth inh 74
Cc1cccc(/C=C/C(=O)c2cc(Br)ccc(=O)c2O)c1	Mac1 fbg inh 85 (no result: tolC growth inh)
COc1ccc(-c2n[nH]c(C)c2-c2ccc(Cl)cc2)c(O)c1	none (no result: Mac1 fbg enh, Mac1 fbg inh, tolC growth inh)
